Among the data in ChEMBL document CHEMBL1165902, “Synthesis and antiproliferative activity of oxazinocarbazole and N,N-bis(carbazolylmethyl)amine derivatives” (Eur J Med Chem, 2010) are Activity and IC50 values, retold here.

The test system of test [1] is Caco-2. As to the kind of experiment: Antiproliferative activity against human Caco-2 cells at 100 uM after 72 hrs by WST1 assay. It counts as functional. The essentials:
(§1)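 Cells were exposed to compound for 72 h at 37 °C in RPMI 1640 with 10% FCS. Densities (cells/mL) were CEM 0.2×10^6, Jurkat 0.6×10^6, Raji 0.4×10^6, MCF-7 and Caco-2 0.2×10^6. WST-1 was then added for 4 h and absorbance read at 492 nm. Living cells are given as % of untreated-control OD (100 = no activity), with 0.1% DMSO vehicle controls and etoposide as positive control.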

Test [2] relates to MCF7. The test is described as follows: Antiproliferative activity against human MCF7 cells at 100 uM after 72 hrs by WST1 assay. Format: functional. The essentials:
as §1

The test system of test [3] is CCRF-CEM. As to the kind of experiment: Antiproliferative activity against human CEM cells after at 100 uM 72 hrs by WST1 assay. It counts as functional. The essentials:
as §1

In test [4] the test system is Raji. As to the kind of experiment: Antiproliferative activity against human Raji cells at 100 uM after 72 hrs by WST1 assay. It counts as functional. An outline of the steps: as §1
In test [5] the test system is Jurkat. As to the kind of experiment: Antiproliferative activity against human Jurkat cells at 100 uM after 72 hrs by WST1 assay. It counts as functional. An outline of the steps:
as §1

Test [6] relates to Jurkat. As to the kind of experiment: Antiproliferative activity against human Jurkat cells after 72 hrs by WST1 assay. Format: functional, cell-based. The essentials: (§2)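 Seeding densities (cells/mL) were CEM 0.2×10^6, Jurkat 0.6×10^6, Raji 0.4×10^6, MCF-7 0.2×10^6 and Caco-2 0.2×10^6, in RPMI 1640 with 10% FCS, non-essential amino acids, pyruvate, glutamine and gentamicin. Cells were exposed to 12.5–100 µM (DMSO stocks, 0.1% DMSO controls) for 72 h at 37 °C. WST-1 was added for 4 h and read at 492 nm. IC50 is for 50% growth inhibition.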

Test [7] relates to Caco-2. The test is described as follows: Antiproliferative activity against human Caco-2 cells after 72 hrs by WST1 assay. It counts as functional, cell-based. Particulars: Caco-2, 72 h. An outline of the steps: as §2
In test [8] the test system is CCRF-CEM. The test is described as follows: Antiproliferative activity against human CEM cells after 72 hrs by WST1 assay. Format: functional, cell-based. An outline of the steps: as §2
The subject of test [9] is MCF7. The test is described as follows: Antiproliferative activity against human MCF7 cells after 72 hrs by WST1 assay. It counts as functional, cell-based. The following applies: MCF7, 72 h. An outline of the steps: as §2
Test [10] concerns Raji. As to the kind of experiment: Antiproliferative activity against human Raji cells after 72 hrs by WST1 assay. It counts as functional, cell-based. An outline of the steps: as §2

On to `CCn1c2ccccc2c2c(O)c(CN(Cc3ccccn3)Cc3ccc4c(c3O)c3ccccc3n4CC)ccc21`, for which the Activity with Caco-2 [1] is given as 35.5%; in the test with MCF7 [2], 89%; in the test on CCRF-CEM [3] it was 53%; with Raji [4], 100%; with Jurkat [5] it was 97.5%.

Turning to `C=CCn1c2ccccc2c2c(O)c(CN(Cc3ccccn3)Cc3ccc4c(c3O)c3ccccc3n4CC=C)ccc21`, the Activity with Caco-2 [1] worked out at 94%; in the test with MCF7 [2] it was 94.5%; in the test with CCRF-CEM [3], 78.5%; in the test on Raji [4] it was 95.5%; in the test on Jurkat [5], 92%.

On to `Cn1c2ccccc2c2c3c(ccc21)CN(c1ccccc1)CO3`, for which the Activity in the test with Caco-2 [1] was found to be 100%; with MCF7 [2], 100%; with CCRF-CEM [3], 25%; with Raji [4], 77%; in the test on Jurkat [5] it was 74.5%.

Take `C=CCn1c2ccccc2c2c3c(ccc21)CN(c1ccccc1)CO3`: the Activity in the test on Caco-2 [1] was determined as 54.5%; with MCF7 [2], 83%; with CCRF-CEM [3] it was 17%; in the test with Raji [4] it was 49.5%; in the test with Jurkat [5] it was 13.5%.

Regarding `C=CCN1COc2c(ccc3c2c2ccccc2n3CC=C(C)C)C1`, the Activity in the test on Caco-2 [1] was 30%; in the test on MCF7 [2], 2%; in the test with CCRF-CEM [3] it was 4%; in the test with Raji [4], 3.5%; with Jurkat [5], 2%. The IC50 in the test on Jurkat [6] came out at 11.8 µM; in the test with Caco-2 [7], 43.8 µM; in the test on CCRF-CEM [8], 11.8 µM; with MCF7 [9] it was 37 µM; in the test with Raji [10] it was 11.9 µM.

On to `CC(C)=CCn1c2ccccc2c2c(O)c(CN(Cc3ccccn3)Cc3ccc4c(c3O)c3ccccc3n4CC=C(C)C)ccc21`, for which the Activity with Caco-2 [1], with MCF7 [2], in the test on CCRF-CEM [3], with Raji [4] and with Jurkat [5] was 100% each time.

Consider `Cn1c2ccccc2c2c(O)c(CN(Cc3ccccn3)Cc3ccc4c(c3O)c3ccccc3n4C)ccc21`, for which the Activity with Caco-2 [1] worked out at 54%; with MCF7 [2], 98.5%; in the test with CCRF-CEM [3] it was 87.5%; in the test with Raji [4], 100%; in the test on Jurkat [5], 72%.

In the case of `Cn1c2ccccc2c2ccc3c(c21)CN(Cc1ccccn1)CO3`, the Activity in the test with Caco-2 [1] is on record as 7%; in the test with MCF7 [2], 1.5%; in the test with CCRF-CEM [3], 1%; with Raji [4], 23%; in the test on Jurkat [5], 2%. Further, the IC50 was 75 µM in the test with Jurkat [6], 68.8 µM with Caco-2 [7] and 74.3 µM in the test on CCRF-CEM [8].

For `Cn1c2ccccc2c2c3c(ccc21)CN(Cc1ccccc1)CO3`, the Activity was 100% with Caco-2 [1]; 87% in the test with MCF7 [2]; 10% in the test on CCRF-CEM [3]; 80% in the test with Raji [4]; 87% with Jurkat [5].

For the molecule `C=CCN1COc2ccc3c4ccccc4n(C)c3c2C1`, the Activity worked out at 5% in the test with Caco-2 [1]; 62% in the test with MCF7 [2]; 1.5% in the test on CCRF-CEM [3]; 60.5% in the test with Raji [4]; 2% with Jurkat [5].

Turning to `CCn1c2ccccc2c2c3c(ccc21)CN(c1ccccc1)CO3`, the Activity is 100% in the test with Caco-2 [1]; 100% with MCF7 [2]; 58.5% with CCRF-CEM [3]; 84% in the test on Raji [4]; 55% in the test on Jurkat [5].

In the case of `CCn1c2ccccc2c2c3c(ccc21)CN(Cc1ccccn1)CO3`, the Activity in the test with Caco-2 [1] worked out at 16%; in the test with MCF7 [2] it was 52%; in the test with CCRF-CEM [3], 23%; in the test on Raji [4], 100%; in the test on Jurkat [5], 82%.

For `Cn1c2ccccc2c2cc(CN(Cc3ccccn3)Cc3cc4c5ccccc5n(C)c4cc3O)c(O)cc21`, the Activity in the test on Caco-2 [1] came to 10.5%; in the test with MCF7 [2], 24.5%; with CCRF-CEM [3], 9%; in the test on Raji [4], 70%; with Jurkat [5], 8.5%.

For the molecule `C=CCN1COc2c(ccc3c2c2ccccc2n3C)C1`, the Activity with Caco-2 [1] was determined as 5%; in the test with MCF7 [2], 35%; in the test on CCRF-CEM [3], 4.5%; in the test on Raji [4], 9.5%; with Jurkat [5], 8.5%. Also, the IC50 in the test with Jurkat [6] is 69 µM; in the test on Caco-2 [7] it was 32.1 µM; in the test on CCRF-CEM [8] it was 35.7 µM; with Raji [10] it was 43.6 µM.

Turning to `CCn1c2ccccc2c2c3c(ccc21)CN(Cc1ccccc1)CO3`, the Activity in the test with Caco-2 [1] is reported as 46%; in the test with MCF7 [2], 64%; with CCRF-CEM [3], 31.5%.

In the case of `CCn1c2ccccc2c2c3c(ccc21)CN(Cc1ccc(C)cc1)CO3`, the Activity worked out at 93% with Caco-2 [1]; 85.5% with MCF7 [2]; 15% with CCRF-CEM [3]; 31.5% in the test on Raji [4]; 49.5% in the test with Jurkat [5].

For the molecule `Cn1c2ccccc2c2cc3c(cc21)OCN(Cc1ccccc1)C3`, the Activity with Caco-2 [1] worked out at 1.5%; with MCF7 [2] it was 3%; in the test with CCRF-CEM [3], 0.5%; in the test on Raji [4], 11%; with Jurkat [5], 1%.

For the molecule `C=CCN1COc2c(ccc3c2c2ccccc2n3CC=C)C1`, the Activity with Caco-2 [1] came out at 12%; with MCF7 [2], 43%; in the test with CCRF-CEM [3] it was 2%; in the test on Raji [4] it was 19.5%; in the test with Jurkat [5], 2.5%.

`Cc1ccc(CN2COc3c(ccc4c3c3ccccc3n4C)C2)cc1`: the results for the Activity in the test on MCF7 [2] and in the test on CCRF-CEM [3] were 42.5% and 55.5%, respectively.

In the case of `CC(c1ccccc1)N1COc2c(ccc3c2c2ccccc2n3C)C1` (centres undefined), the Activity with Caco-2 [1] worked out at 100%; in the test with MCF7 [2], 100%; in the test with CCRF-CEM [3], 40%; in the test on Raji [4] it was 84%; in the test with Jurkat [5] it was 80.5%.

For the molecule `C=CCn1c2ccccc2c2c3c(ccc21)CN(Cc1ccccc1)CO3`, the Activity in the test with Caco-2 [1] was 56.5%; in the test with MCF7 [2] it was 55.5%; with CCRF-CEM [3], 5.5%; in the test on Raji [4], 100%; with Jurkat [5], 67%.

`C=CCn1c2ccccc2c2c3c(ccc21)CN(Cc1ccc(C)cc1)CO3`: the Activity in the test on Caco-2 [1] worked out at 54.5%; in the test with MCF7 [2], 66%; in the test with CCRF-CEM [3], 9%; with Raji [4], 9.5%; with Jurkat [5], 3.5%.

Regarding `C=CCn1c2ccccc2c2c3c(ccc21)CN(Cc1ccccn1)CO3`, the Activity amounted to 55.5% with Caco-2 [1]; 47.5% with MCF7 [2]; 14.5% in the test on CCRF-CEM [3]; 31.5% in the test on Raji [4]; 12.5% in the test on Jurkat [5].

With `Cc1ccc(CN2COc3ccc4c5ccccc5n(C)c4c3C2)cc1`, the Activity is 3% in the test with Caco-2 [1]; 1.5% with MCF7 [2]; 1% in the test on CCRF-CEM [3]; 12% in the test with Raji [4]; 1.5% in the test with Jurkat [5].

In the case of `CC(C)=CCn1c2ccccc2c2c3c(ccc21)CN(Cc1ccc(C)cc1)CO3`, the Activity in the test with Caco-2 [1] was determined as 48.5%; in the test with MCF7 [2], 41.5%; in the test on CCRF-CEM [3], 11.5%; in the test with Raji [4] it was 11%; with Jurkat [5], 13.5%.

As to `CC(c1ccccc1)N1COc2ccc3c4ccccc4n(C)c3c2C1` (centres undefined), the Activity in the test on Caco-2 [1] is 5%; in the test on MCF7 [2], 0%; in the test with CCRF-CEM [3], 0.5%; in the test with Raji [4], 19.5%; with Jurkat [5] it was 0.5%.

Consider `Cn1c2ccccc2c2cc3c(cc21)OCN(Cc1nc2ccccc2s1)C3`, for which the Activity in the test with Caco-2 [1] amounted to 51%; with MCF7 [2], 79%; in the test on CCRF-CEM [3], 34%; in the test on Raji [4] it was 78%; with Jurkat [5] it was 17%.

`C=CCN1COc2c(ccc3c2c2ccccc2n3CC)C1`: the Activity is listed as 34% in the test with Caco-2 [1]; 10% in the test with MCF7 [2]; 4% with CCRF-CEM [3]; 4.5% in the test on Raji [4]; 6.5% in the test on Jurkat [5]. Moreover, the IC50 with Jurkat [6] came to 75 µM; in the test on Caco-2 [7], 25.2 µM; in the test on CCRF-CEM [8] it was 44 µM; in the test on Raji [10], 43.6 µM.

As for `CCn1c2ccccc2c2c3c(ccc21)CN(C(C)c1ccccc1)CO3` (centres undefined), the Activity was determined as 59% with Caco-2 [1], 86.5% in the test on MCF7 [2] and 21% in the test with CCRF-CEM [3].

Consider `CC(C)=CCn1c2ccccc2c2c3c(ccc21)CN(c1ccccc1)CO3`, for which the Activity stood at 60% with Caco-2 [1]; 49% in the test on MCF7 [2]; 10.5% in the test on CCRF-CEM [3]; 17% with Raji [4]; 7.5% in the test on Jurkat [5].
